Data taken from ChEMBL document CHEMBL1777764, “Synthesis and evaluation of 1-(1H-indol-3-yl)ethanamine derivatives as new antibacterial agents” (Bioorg Med Chem, 2011).

What was measured:
Pseudomonas aeruginosa = test: microbe, parasite or virus in culture; details: CIP 5933, 18 h
[1] = system: Staphylococcus epidermidis; test: Antibacterial activity against Staphylococcus epidermidis ATCC 12228 after 18 hrs by broth microdilution method; type: functional; details: ATCC 12228, 18 h
In short: (§1)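 MIC by broth microdilution per ISO 20776-1:2006 and CLSI M07-A8. Inoculum 10^6 cfu/ml in Mueller-Hinton broth with compound serially diluted, final concentrations 2 to 128 ug/ml, duplicate rows, no-drug growth control. Incubation 18 h at 37 °C. MIC taken as lowest concentration giving complete inhibition of visible growth. Each compound tested at least twice.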

Staphylococcus aureus [2] = test: Antibacterial activity against Staphylococcus aureus ATCC 9144 after 18 hrs by broth microdilution method; type: functional; details: ATCC 9144, 18 h
In short: as §1

Staphylococcus aureus [3] = test: Antibacterial activity against vancomycin intermediate Staphylococcus aureus […] after 18 hrs by broth microdilution method; type: functional
In short: (§2)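 Broth microdilution following ISO 20776-1:2006 and CLSI M07-A8, in Mueller-Hinton broth. Inoculum was 10^6 cfu/ml, with compound serial dilutions spanning 2 to 128 ug/ml and a compound-free growth control well. Plates were incubated 18 h at 37 °C. MIC was the lowest concentration giving complete inhibition of visible growth. Each compound was tested at least twice.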

Escherichia coli = test: Antibacterial activity against Escherichia coli ATCC 25922 after 18 hrs by broth microdilution method; type: functional; details: ATCC 25922, 18 h
In short: as §2

[4] = system: Staphylococcus epidermidis; test: Antibacterial activity against Staphylococcus epidermidis CIP 103627 after 18 hrs by broth microdilution method; type: functional; details: CIP 103627, 18 h
In short: as §1

Acinetobacter baumannii = test: microbe, parasite or virus in culture; details: ATCC 19606 = CIP 70.34 = JCM 6841, 18 h
Streptococcus pneumoniae [5] = test: Antibacterial activity against Streptococcus pneumoniae ATCC 49619 after 18 hrs by broth microdilution method; type: functional; details: ATCC 49619, 18 h
In short: (§3)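 MIC by broth microdilution per ISO 20776-1:2006 and CLSI M07-A8. Inoculum 10^6 cfu/ml in Mueller-Hinton broth […]. Compound serially diluted, final 2 to 128 ug/ml, duplicate rows, no-drug growth control. Read after 18 h at 37 °C as lowest concentration fully inhibiting visible growth. At least two experiments.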

Serratia marcescens = test: microbe, parasite or virus in culture; details: CIP 103551, 18 h
Streptococcus mitis = test: Antibacterial activity against Streptococcus mitis CIP 103335 after 18 hrs by broth microdilution method; type: functional; details: CIP 103335, 18 h
In short: as §2, with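 “broth […].” for “broth.”, “read after” for “incubated”, “with no” for “giving complete inhibition of”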

Haemophilus influenzae = test: Antibacterial activity against Haemophilus influenzae ATCC 49766 after 18 hrs by broth microdilution method; type: functional; details: ATCC 49766, 18 h
In short: as §2, with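 “broth […].” for “broth.”, “read after” for “incubated”, “with no” for “giving complete inhibition of”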

Staphylococcus aureus [6] = test: Antibacterial activity against Staphylococcus aureus ATCC 25923 after 18 hrs by broth microdilution method; type: functional; details: ATCC 25923, 18 h
In short: as §1

Streptococcus pneumoniae [7] = test: Antibacterial activity against Streptococcus pneumoniae ATCC 6303 after 18 hrs by broth microdilution method; type: functional; details: ATCC 6303, 18 h
In short: as §3

Staphylococcus aureus [8] = test: Antibacterial activity against methicillin-resistant Staphylococcus aureus ATCC 33592 after 18 hrs by broth microdilution method; type: functional; details: ATCC 33592, 18 h
In short: as §2

Staphylococcus aureus [9] = test: Antibacterial activity against Staphylococcus aureus ATCC 29213 after 18 hrs by broth microdilution method; type: functional; details: ATCC 29213, 18 h
In short: as §1

MRC5 [10] = test: Cytotoxicity against human MRC5 cells at 10 uM; type: cell-based; details: mrc5, 10 µM
Streptococcus pyogenes = test: Antibacterial activity against Streptococcus pyogenes CIP 104226 after 18 hrs by broth microdilution method; type: functional; details: CIP 104226, 18 h
In short: as §2

HCT-116 [11] = test: Cytotoxicity against human HCT116 cells at 10 uM; type: cell-based; details: hct-116, 10 µM
Enterobacter cloacae = test: microbe, parasite or virus in culture; details: ATCC 13047, 18 h
Klebsiella pneumoniae = test: microbe, parasite or virus in culture; details: ATCC 35657, 18 h
Staphylococcus aureus [12] = test: Antibacterial activity against methicillin-resistant Staphylococcus aureus CIP 65.25 after 18 hrs by broth microdilution method; type: functional; details: CIP 65.25, 18 h
In short: as §2

HCT-116 [13] = test: Cytotoxicity against human HCT116 cells at 1 uM; type: cell-based; details: hct-116, 1 µM
Enterococcus faecium = test: Antibacterial activity against Enterococcus faecium CIP 54.32 after 18 hrs by broth microdilution method; type: functional; details: CIP 54.32, 18 h
In short: as §2

Staphylococcus aureus [14] = test: Antibacterial activity against Staphylococcus aureus CIP 103428 after 18 hrs by broth microdilution method; type: functional; details: CIP 103428, 18 h
In short: as §1

Enterococcus faecalis = test: Antibacterial activity against Enterococcus faecalis ATCC 29212 after 18 hrs by broth microdilution method; type: functional; details: ATCC 29212, 18 h
In short: as §2

KB [15] = test: Cytotoxicity against human KB cells at 10 uM; type: cell-based
[16] = system: Staphylococcus epidermidis; test: Antibacterial activity against Staphylococcus epidermidis CIP 81.55 after 18 hrs by broth microdilution method; type: functional; details: CIP 81.55, 18 h
In short: as §1

KB [17] = test: Cytotoxicity against human KB cells at 1 uM; type: cell-based
Staphylococcus aureus [18] = test: Antibacterial activity against Staphylococcus aureus ATCC 6538 after 18 hrs by broth microdilution method; type: functional; details: ATCC 6538, 18 h
In short: as §1

Streptococcus agalactiae = test: Antibacterial activity against Streptococcus agalactiae ATCC 12400 after 18 hrs by broth microdilution method; type: functional; details: ATCC 12400, 18 h
In short: as §2

MRC5 [19] = test: Cytotoxicity against human MRC5 cells at 1 uM; type: cell-based; details: mrc5, 1 µM
Staphylococcus aureus [20] = test: Antibacterial activity against Staphylococcus aureus CIP 65.6 after 18 hrs by broth microdilution method; type: functional; details: CIP 65.6, 18 h
In short: as §1

Cl.Cl.NCC(NO)c1c[nH]c2cc(F)ccc12 (stereo unspecified)
MIC (Pseudomonas aeruginosa): 64 mg/L
MIC [1]: 16 mg/L
MIC (Staphylococcus aureus [2]): 16 mg/L
MIC (Staphylococcus aureus [3]): 16 mg/L
MIC (Escherichia coli): 64 mg/L
MIC [4]: 16 mg/L
MIC (Acinetobacter baumannii): 64 mg/L
MIC (Streptococcus pneumoniae [5]): 64 mg/L
MIC (Serratia marcescens): 64 mg/L
MIC (Streptococcus mitis): 64 mg/L
MIC (Haemophilus influenzae): > 128 mg/L
MIC (Staphylococcus aureus [6]): 16 mg/L
MIC (Streptococcus pneumoniae [7]): 64 mg/L
MIC (Staphylococcus aureus [8]): 16 mg/L
MIC (Staphylococcus aureus [9]): 16 mg/L
Activity (MRC5 [10]): Non-toxic
MIC (Streptococcus pyogenes): 64 mg/L
Activity (HCT-116 [11]): Non-toxic
MIC (Enterobacter cloacae): 64 mg/L
MIC (Klebsiella pneumoniae): 64 mg/L
MIC (Staphylococcus aureus [12]): 16 mg/L
Activity (HCT-116 [13]): Non-toxic
MIC (Enterococcus faecium): 128 mg/L
MIC (Staphylococcus aureus [14]): 16 mg/L
MIC (Enterococcus faecalis): 128 mg/L
Activity (KB [15]): Non-toxic
MIC [16]: 16 mg/L
Activity (KB [17]): Non-toxic
MIC (Staphylococcus aureus [18]): 16 mg/L
MIC (Streptococcus agalactiae): 64 mg/L
Activity (MRC5 [19]): Non-toxic
MIC (Staphylococcus aureus [20]): 16 mg/L

Cl.Cl.Cl.NCC(NO)c1c[nH]c2cc(Cl)ccc12 (stereo unspecified)
MIC (Pseudomonas aeruginosa): 64 mg/L
MIC [1]: 16 mg/L
MIC (Staphylococcus aureus [2]): 16 mg/L
MIC (Staphylococcus aureus [3]): 16 mg/L
MIC (Escherichia coli): 32 mg/L
MIC [4]: 16 mg/L
MIC (Acinetobacter baumannii): 64 mg/L
MIC (Streptococcus pneumoniae [5]): 64 mg/L
MIC (Serratia marcescens): 64 mg/L
MIC (Streptococcus mitis): 64 mg/L
MIC (Haemophilus influenzae): 128 mg/L
MIC (Staphylococcus aureus [6]): 16 mg/L
MIC (Streptococcus pneumoniae [7]): 64 mg/L
MIC (Staphylococcus aureus [8]): 16 mg/L
MIC (Staphylococcus aureus [9]): 16 mg/L
Activity (MRC5 [10]): Non-toxic
MIC (Streptococcus pyogenes): 64 mg/L
Activity (HCT-116 [11]): Non-toxic
MIC (Enterobacter cloacae): 64 mg/L
MIC (Klebsiella pneumoniae): 64 mg/L
MIC (Staphylococcus aureus [12]): 16 mg/L
Activity (HCT-116 [13]): Non-toxic
MIC (Enterococcus faecium): 128 mg/L
MIC (Staphylococcus aureus [14]): 16 mg/L
MIC (Enterococcus faecalis): 128 mg/L
Activity (KB [15]): Non-toxic
MIC [16]: 16 mg/L
Activity (KB [17]): Non-toxic
MIC (Staphylococcus aureus [18]): 16 mg/L
MIC (Streptococcus agalactiae): 64 mg/L
Activity (MRC5 [19]): Non-toxic
MIC (Staphylococcus aureus [20]): 16 mg/L

Cl.Cl.NCC(NO)c1c[nH]c2ccc(F)cc12 (stereo unspecified)
MIC (Pseudomonas aeruginosa): 32 mg/L
MIC [1]: 8 mg/L
MIC (Staphylococcus aureus [2]): 8 mg/L
MIC (Staphylococcus aureus [3]): 8 mg/L
MIC (Escherichia coli): 32 mg/L
MIC [4]: 8 mg/L
MIC (Acinetobacter baumannii): 32 mg/L
MIC (Streptococcus pneumoniae [5]): 64 mg/L
MIC (Serratia marcescens): 32 mg/L
MIC (Streptococcus mitis): 32 mg/L
MIC (Haemophilus influenzae): > 128 mg/L
MIC (Staphylococcus aureus [6]): 8 mg/L
MIC (Streptococcus pneumoniae [7]): 64 mg/L
MIC (Staphylococcus aureus [8]): 16 mg/L
MIC (Staphylococcus aureus [9]): 8 mg/L
Activity (MRC5 [10]): Non-toxic
MIC (Streptococcus pyogenes): 32 mg/L
Activity (HCT-116 [11]): Non-toxic
MIC (Enterobacter cloacae): 32 mg/L
MIC (Klebsiella pneumoniae): 32 mg/L
MIC (Staphylococcus aureus [12]): 16 mg/L
Activity (HCT-116 [13]): Non-toxic
MIC (Enterococcus faecium): 64 mg/L
MIC (Staphylococcus aureus [14]): 8 mg/L
MIC (Enterococcus faecalis): 64 mg/L
Activity (KB [15]): Non-toxic
MIC [16]: 8 mg/L
Activity (KB [17]): Non-toxic
MIC (Staphylococcus aureus [18]): 8 mg/L
MIC (Streptococcus agalactiae): 32 mg/L
Activity (MRC5 [19]): Non-toxic
MIC (Staphylococcus aureus [20]): 8 mg/L
